This is an account of results in ChEMBL document CHEMBL2062387, “Blockade of STAT3 activation by sorafenib derivatives through enhancing SHP-1 phosphatase activity” (Eur J Med Chem, 2012).

A word on the IC50: it is the midpoint of a concentration-inhibition curve. A higher IC50 goes with weaker potency.

Test [1] has as its target Tyrosine-protein phosphatase non-receptor type 6 (Homo sapiens) (UniProt P29350). Kind of test: Induction of SHP1 activation in human PLC5 cells assessed as repression of survivin expression at 5 to 10 uM after 24 hrs by Western blot method. It is filed as cell-based. In outline: (§1)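 PLC5 cells were treated at 5 and 10 µM for 24 h in serum-free medium. Lysates were immunoblotted for p-STAT3 (Tyr705), STAT3, Mcl-1, cyclin D1, survivin, SOCS-1, SOCS-3 and PARP.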
(In western blotting, separated proteins are transferred to a membrane and probed.)

Test [2] has the same target. Nature of the test: Induction of SHP1 activation in human PLC5 cells assessed as reduction of p-STAT3 at 5 to 10 uM after 24 hrs by Western blot method. Format: cell-based. In outline:
as §1

Test [3] shares this target. Nature of the test: Induction of SHP1 activation in human PLC5 cells assessed as repression of Mcl-1 expression at 5 to 10 uM after 24 hrs by Western blot method. Format: cell-based. In outline:
as §1

The target is the same in test [4]. Nature of the test: Induction of SHP1 activation in human PLC5 cells assessed as effect on SOCS-1 level at 5 to 10 uM after 24 hrs by Western blot method. It is filed as cell-based. In outline: as §1
The target is the same in test [5]. Kind of test: Induction of SHP1 activation in human PLC5 cells assessed as effect on SOCS-3 level at 5 to 10 uM after 24 hrs by Western blot method. Format: cell-based. In outline: as §1
Test [6] has the same target. Nature of the test: Induction of SHP1 activation in human PLC5 cells assessed as repression of CCND1 expression at 5 to 10 uM after 24 hrs by Western blot method. Format: cell-based. In outline: as §1
For test [7] the target is unchanged. Nature of the test: Induction of SHP1 activation in IL-6-stimulated human PLC5 cells assessed as reduction of p-STAT3 at 10 uM after 24 hrs by ELISA. Format: cell-based. In outline:
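PLC5 cells were pre-stimulated with IL-6 at 25 ng/mL for 30 min, then treated with 10 µM compound for 24 h. Phospho-STAT3 was measured by ELISA against a DMSO control. Mean ± SD, N = 3.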
Background: In an ELISA, binding on a coated surface is turned into a signal by an enzyme label.

For test [8] the target is unchanged. Kind of test: Induction of SHP1 activation in human PLC5 cell lysate at 10 uM after 24 hrs. Format: cell-based. In short, it runs like this: (§2)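 PLC5 cells were treated with compound for 24 h. SHP-1 was immunoprecipitated from lysates and its phosphatase activity measured with the EnzChek tyrosine phosphatase kit. Mean ± SD, N = 3.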
Test [9] can be described thus: Growth inhibition of human PLC5 cells after 24 hrs by MTT assay. Particulars: PLC5, 24 h. Format: functional, cell-based. In short, it runs like this: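 PLC5 cells were grown in DMEM with 10% FBS, penicillin, streptomycin and amphotericin B at 37 °C in 5% CO2. Cells were seeded in 96-well plates for 24 h, then exposed to agents in DMSO (0.1% final) in DMEM for 24 h; range 0.1–15 µM. MTT at 0.5 mg/mL was added for 2 h and absorbance read at 570 nm. Six replicates; IC50 derived.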

Test [10] deals with Tyrosine-protein phosphatase non-receptor type 6 (Homo sapiens) (UniProt P29350). Nature of the test: Induction of SHP1 activation in human PLC5 cells assessed as PARP cleavage at 5 to 10 uM after 24 hrs by Western blot method. Format: cell-based. In outline: as §1
The target is the same in test [11]. Nature of the test: Induction of SHP1 activation in human PLC5 cell lysate after 24 hrs. It is filed as cell-based. In outline: as §2
The target is the same in test [12]. Nature of the test: Induction of SHP1 activation in human PLC5 cells at 1 to 15 uM after 24 hrs. Format: cell-based. In short, it runs like this:
as §2

In the next test the test system is PLC5. Nature of the test: Antitumor activity against PLC5 cells xenografted in athymic NCr mouse assessed as tumor growth inhibition at 10 mg/kg, po once daily for 3 weeks. Format: functional, organism-based. Also noted: dose 10 mg/kg. In outline: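 Male NCr athymic nude mice, 5–7 weeks old, bearing PLC5 tumors. Dosing began when tumors reached 100 mm3: 10 mg/kg p.o. once daily for three weeks. Vehicle was Cremophor EL/95% ethanol (50:50), given to controls. Read-out was tumor growth.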

For test [13], the system named is Mus musculus. Kind of test: Inhibition of STAT3 phosphorylation in tumor of athymic NCr mouse xenografted with PLC5 cells at 10 mg/kg, po once daily for 3 weeks by Western blot method. Further details: dose 10 mg/kg. Format: functional, organism-based. In outline: (§3)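 Tumors came from PLC5 xenografts in nude mice dosed at 10 mg/kg/day p.o. for three weeks, with vehicle Cremophor EL/ethanol (50:50). Tumor extracts were assayed for p-STAT3 by western blot and for SHP-1 phosphatase activity.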

Test [14] deals with Mus musculus. Nature of the test: Induction of SHP1 activity in tumor of athymic NCr mouse xenografted with PLC5 cells at 10 mg/kg, po once daily for 3 weeks. Format: functional, organism-based. Also noted: dose 10 mg/kg. In outline: as §3
A short description of test [15]: Ratio of SC-1 IC50 to compound IC50 for human PLC5 cells. It is filed as functional.

The source made the active and inactive calls. The calls are words filed in the database; no cut-off is given here.

Sequence of Tyrosine-protein phosphatase non-receptor type 6 (Homo sapiens) (P29350 whole entry): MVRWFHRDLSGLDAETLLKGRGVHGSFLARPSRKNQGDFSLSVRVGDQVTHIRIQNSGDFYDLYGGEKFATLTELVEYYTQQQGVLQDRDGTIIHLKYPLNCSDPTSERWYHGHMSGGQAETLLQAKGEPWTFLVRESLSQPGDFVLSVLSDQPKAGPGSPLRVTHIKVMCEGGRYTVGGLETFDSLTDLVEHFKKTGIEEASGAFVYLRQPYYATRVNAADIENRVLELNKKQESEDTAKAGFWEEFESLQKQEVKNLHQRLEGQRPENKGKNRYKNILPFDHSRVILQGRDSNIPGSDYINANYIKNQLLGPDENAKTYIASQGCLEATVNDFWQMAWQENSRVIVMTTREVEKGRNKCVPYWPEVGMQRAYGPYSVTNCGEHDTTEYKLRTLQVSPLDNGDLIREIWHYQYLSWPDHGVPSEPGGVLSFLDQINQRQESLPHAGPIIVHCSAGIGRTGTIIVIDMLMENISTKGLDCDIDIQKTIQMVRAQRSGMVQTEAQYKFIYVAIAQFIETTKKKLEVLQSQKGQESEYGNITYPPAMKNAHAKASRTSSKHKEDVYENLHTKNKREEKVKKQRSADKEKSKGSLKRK

As to `N#Cc1ccc(Oc2cccc(NC(=O)Nc3ccc(Cl)c(C(F)(F)F)c3)c2)cc1` [SC-43], the result in [1], in test [2], in test [3], in test [6], in test [7] and in test [8] was Active. The result in test [10] was Active. Further, the result in test [4] and in [5] was inactive. In addition, in [9], the half-inhibitory concentration (IC50) amounted to 0.5 µM. The Activity result in [11] is “Dose-dependent effect”.
For the compound `CNC(=O)c1cc(Oc2ccc(NC(=O)Nc3ccc(Cl)c(C(F)(F)F)c3)cc2)ccn1`, the result in test [12] was Active.
As for `COc1ccc(CNC(=O)NCc2ccc(Oc3ccc(C#N)cc3)cc2)cc1OC`, the result in [7] was Active. The compound further registered a concentration for half-maximal inhibition (IC50) in test [9] of 10.5 µM.
In the same order, the values of `CNC(=O)c1cc(Oc2cccc(NS(=O)(=O)c3ccccc3)c2)ccn1` are “inactive” and above 15 µM.
As to `CNC(=O)c1cc(Oc2cccc(NS(=O)(=O)c3cccc(C(F)(F)F)c3)c2)ccn1`, in [7], the result was Active. The half-inhibitory concentration (IC50) in [9] is 8.4 µM.
In the same order, the values of `N#Cc1ccc(Oc2cccc(NC(=O)c3ccccc3)c2)cc1` are “inactive” and above 15 µM.
Regarding `O=c1[nH]c2ccc(Oc3cccc(NCc4cccc(OC(F)(F)F)c4)c3)cc2[nH]1`, in test [7], the result was Active. This compound displayed a concentration for half-maximal inhibition (IC50) in [9] of 10.2 µM.
In the same order, the values of `Nc1cc(Oc2cccc(NC(=O)Nc3ccc(Cl)c(C(F)(F)F)c3)c2)ccc1[N+](=O)[O-]` are “Active” and 1.2 µM.
In the same order, the values of `Nc1ccc(Oc2cccc(NS(=O)(=O)c3cccc(C(F)(F)F)c3)c2)cc1N` are “inactive” and above 15 µM.
In the same order, the values of `O=c1[nH]c2ccc(Oc3cccc(NS(=O)(=O)c4cccc(C(F)(F)F)c4)c3)cc2[nH]1` are “Active” and 11.5 µM.
Regarding `Cc1ccc(NC(=O)Nc2ccc(Cl)c(C(F)(F)F)c2)cc1Oc1ccc(C#N)cc1`, in test [7], the result was Active. Also, the half-maximal inhibitory concentration (IC50) in test [9] amounted to 4.5 µM.
In the same order, the values of `C[C@@H](NC(=O)Nc1ccc(Oc2ccc(C#N)cc2)cc1)c1cccc2ccccc12` are “inactive” and above 15 µM.
Taken in the same sequence, the figures for `N#Cc1ccc(Oc2cccc(NS(=O)(=O)c3ccccc3)c2)cc1` were “inactive” and above 15 µM.
Taken in the same sequence, the figures for `Nc1ccc(Oc2cccc(NCc3cccc(OC(F)(F)F)c3)c2)cc1N` were “inactive” and above 15 µM.
Take `COc1ccc(CNC(=O)Nc2ccc(Oc3ccc(C#N)cc3)cc2)cc1OC`: in [7], the outcome was Active. This compound gave a 50% inhibitory concentration (IC50) in test [9] of 12.3 µM.
`N#Cc1ccc(Oc2cccc(NS(=O)(=O)c3cccc(C(F)(F)F)c3)c2)cc1`: the result in test [7] was Active. The concentration for half-maximal inhibition (IC50) in [9] was found to be 2.2 µM.
`N#Cc1ccc(Oc2ccc(CNC(=O)Nc3ccc(Cl)c(C(F)(F)F)c3)cc2)cc1`: the TGI result with PLC5 was “Active”. Besides, the inhibition result with Mus musculus [13] is “Active”. The result (in the test with Mus musculus [14]; in test [7]; in test [8]) was Active. Besides, the “Ratio IC50” value in test [15] was 4. In test [9], this compound showed a concentration for half-maximal inhibition (IC50) of 2.1 µM.
Take `N#Cc1ccc(Oc2cccc(NC(=O)Nc3cccc(F)c3)c2)cc1`: the outcome in test [7] was Active. In addition, the half-maximal inhibitory concentration (IC50) in test [9] amounted to 3.3 µM.
Taken in the same sequence, the figures for `N#Cc1ccc(Oc2ccc(CNC(=O)NCc3cccc(OC(F)(F)F)c3)cc2)cc1` were “inactive” and above 15 µM.
Turning to `CNC(=O)c1cc(Oc2cccc(NC(=O)c3ccccc3)c2)ccn1`, in test [7], the result was inactive. Besides, the IC50 in [9] is above 15 µM.
Turning to `CNC(=O)c1cc(Oc2cccc(NCc3cccc(OC(F)(F)F)c3)c2)ccn1`, the result in test [1], in test [2], in [3], in [4], in test [5] and in test [6] was inactive. Also, the result in test [7] and in test [8] was inactive. For the same compound, the IC50 in [9] was above 15 µM.
In the case of `CNC(=O)c1cc(Oc2cccc(NC(=O)Nc3cccc(F)c3)c2)ccn1`, the outcome in test [7] was inactive. Moreover, the IC50 in test [9] is above 15 µM.
On to `Nc1cc(Oc2cccc(NS(=O)(=O)c3cccc(C(F)(F)F)c3)c2)ccc1[N+](=O)[O-]`, for which the outcome in test [7] was Active. In test [9], this compound returned an IC50 of 3.9 µM.
Taken in the same sequence, the figures for `Nc1cc(Oc2cccc(NCc3cccc(OC(F)(F)F)c3)c2)ccc1[N+](=O)[O-]` were “Active” and 8.3 µM.
Taken in the same sequence, the figures for `N#Cc1ccc(Oc2cccc(NCc3cccc(OC(F)(F)F)c3)c2)cc1` were “inactive” and above 15 µM.
